Test results as given in ChEMBL document CHEMBL5724801, “EUbOPEN Chemogenomics Library - Multiplex” (2024).
Values joined by “and” are separate entries in the source; they are usually repeats but may differ in a detail not shown here. Identical values can stand only once.

Tested on: HEK-293T
Assay: Multiplex assay against HEK293T
Assay type: toxicity, cell-based
Details: human
Method in brief: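 Imaging took place on a CQ1 microscope at 37°C and 5% CO2 once compound had been added to live cells stained at seeding with Hoechst33342, BioTracker Green Microtubule Cytoskeleton Dye, MitoTracker Red and Annexin V Alexa Fluor 680. CellPathfinder machine-learning gating classed cells as Hoechst high-intensity objects or normal cells, classed normal cells as having healthy, pyknosed or fragmented nuclei, and classed pyknosed cells as mitotic or apoptotic. Tubulin, mitochondrial-mass and membrane-permeability phenotypes are per cents of the healthy-nucleus cells.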

[1] = 12 h, 1 µM, compound concentration 1 uM
[2] = 12 h, 10 µM, compound concentration 10 uM
[3] = 24 h, 1 µM, compound concentration 1 uM
[4] = 24 h, 10 µM, compound concentration 10 uM
[5] = 48 h, 1 µM, compound concentration 1 uM
[6] = 48 h, 10 µM, compound concentration 10 uM

## Cc1ccc(-c2c(C(=O)CF)n(CCCO)c3ncnc(N)c23)cc1
[1]
  Population Apoptotic (%): 10.53% and 14.63%
  Population Fragmented Nuclei (%): 2.38% and 4.08%
  Population Hoechst High Intensity Objects (%): 0%
  Population Membrane Permeable-Phenotype (%): 0% and 5.56%
  Population Mitotic Cells (%): 89.47% and 85.37%
  Population Normal (%): 100%
  Population Pyknosed Nuclei (%): 38.78% and 83.67%
  Total Cell Count: 294 and 147
[2]
  Population Apoptotic (%): 9.68% and 15.93%
  Population Fragmented Nuclei (%): 5.7% and 4.44%
  Population Hoechst High Intensity Objects (%): 0.33% and 0%
  Population Membrane Permeable-Phenotype (%): 1.91% and 0%
  Population Mitochondria Different-Phenotype (%): 38.22% and 25%
  Population Mitotic Cells (%): 90.32% and 84.07%
  Population Normal (%): 99.67% and 100%
  Population Pyknosed Nuclei (%): 41.61% and 83.7%
  Population Tubulin-Different-Phenotype (%): 17.83% and 37.5%
  Total Cell Count: 299 and 135
[3]
  Population Apoptotic (%): 6.73% and 15.13%
  Population Fragmented Nuclei (%): 3.4% and 2.5%
  Population Hoechst High Intensity Objects (%): 0%
  Population Membrane Permeable-Phenotype (%): 2.86% and 0%
  Population Mitochondria Different-Phenotype (%): 14.57% and 8.11%
  Population Mitotic Cells (%): 93.27% and 84.87%
  Population Normal (%): 100%
  Population Tubulin-Different-Phenotype (%): 10.86% and 5.41%
  Total Cell Count: 470 and 160
[4]
  Population Apoptotic (%): 19.61% and 24.07%
  Population Fragmented Nuclei (%): 2.25% and 2.94%
  Population Healthy Nuclei (%): 74.77% and 33.53%
  Population Hoechst High Intensity Objects (%): 0%
  Population Membrane Permeable-Phenotype (%): 0.9% and 0%
  Population Mitotic Cells (%): 80.39% and 75.93%
  Population Normal (%): 100%
  Population Pyknosed Nuclei (%): 22.97% and 63.53%
  Population Tubulin-Different-Phenotype (%): 24.4% and 8.77%
  Total Cell Count: 444 and 170
[5]
  Population Fragmented Nuclei (%): 1.92% and 2.58%
  Population Healthy Nuclei (%): 88.16% and 57.22%
  Population Hoechst High Intensity Objects (%): 0%
  Population Membrane Permeable-Phenotype (%): 5.14% and 2.7%
  Population Mitochondria Different-Phenotype (%): 13.34% and 21.62%
  Population Mitotic Cells (%): 97.67% and 83.33%
  Population Normal (%): 100%
[6]
  Population Apoptotic (%): 7.29% and 16.44%
  Population Fragmented Nuclei (%): 3.41% and 2.51%
  Population Healthy Nuclei (%): 87.23% and 60.8%
  Population Hoechst High Intensity Objects (%): 0%
  Population Membrane Permeable-Phenotype (%): 3.58% and 0.83%
  Population Mitochondria Different-Phenotype (%): 25.47% and 33.88%
  Population Mitotic Cells (%): 92.71% and 83.56%
  Population Normal (%): 100%

## Cc1c(-c2cc(-c3ccccc3Cl)no2)cnn1C1CCNCC1.Cl
[1]
  Population Apoptotic (%): 10.39% and 11.29%
  Population Fragmented Nuclei (%): 3.59% and 2.19%
  Population Hoechst High Intensity Objects (%): 0.28% and 0%
  Population Membrane Permeable-Phenotype (%): 0%
  Population Mitochondria Different-Phenotype (%): 33.33% and 20%
  Population Mitotic Cells (%): 89.61% and 88.71%
  Population Normal (%): 99.72% and 100%
  Population Pyknosed Nuclei (%): 42.54% and 90.51%
  Population Tubulin-Different-Phenotype (%): 9.74% and 20%
  Total Cell Count: 363 and 137
[2]
  Population Apoptotic (%): 15.64% and 14.06%
  Population Fragmented Nuclei (%): 1.78% and 2.96%
  Population Hoechst High Intensity Objects (%): 0.44% and 0%
  Population Membrane Permeable-Phenotype (%): 2.38% and 0%
  Population Mitochondria Different-Phenotype (%): 42.86% and 33.33%
  Population Mitotic Cells (%): 84.36% and 85.94%
  Population Normal (%): 99.56% and 100%
  Population Pyknosed Nuclei (%): 79.56% and 94.81%
  Population Tubulin-Different-Phenotype (%): 78.57% and 100%
  Total Cell Count: 226 and 135
[3]
  Population Apoptotic (%): 16.36% and 12.04%
  Population Fragmented Nuclei (%): 2.54% and 2.07%
  Population Healthy Nuclei (%): 62.58% and 23.45%
  Population Hoechst High Intensity Objects (%): 0.21% and 0.68%
  Population Membrane Permeable-Phenotype (%): 1.35% and 0%
  Population Mitochondria Different-Phenotype (%): 20.61% and 26.47%
  Population Mitotic Cells (%): 83.64% and 87.96%
  Population Normal (%): 99.79% and 99.32%
  Population Pyknosed Nuclei (%): 34.88% and 74.48%
  Population Tubulin-Different-Phenotype (%): 23.31% and 17.65%
[4]
  Population Apoptotic (%): 46.71% and 55.88%
  Population Fragmented Nuclei (%): 1.42% and 2.05%
  Population Hoechst High Intensity Objects (%): 1.85% and 0.68%
  Population Membrane Permeable-Phenotype (%): 0% and 14.29%
  Population Mitochondria Different-Phenotype (%): 78.57% and 57.14%
  Population Mitotic Cells (%): 53.29% and 44.12%
  Population Normal (%): 98.15% and 99.32%
  Population Pyknosed Nuclei (%): 78.77% and 93.15%
  Population Tubulin-Different-Phenotype (%): 92.86% and 85.71%
  Total Cell Count: 216 and 147
[5]
  Population Apoptotic (%): 12.5% and 24.62%
  Population Fragmented Nuclei (%): 3.19% and 2.61%
  Population Healthy Nuclei (%): 82.92% and 54.9%
  Population Hoechst High Intensity Objects (%): 0% and 1.29%
  Population Membrane Permeable-Phenotype (%): 4.07% and 0%
  Population Mitochondria Different-Phenotype (%): 28.52% and 35.71%
  Population Mitotic Cells (%): 87.5% and 75.38%
  Population Normal (%): 100% and 98.71%
[6]
  Population Apoptotic (%): 59.7% and 87.84%
  Population Fragmented Nuclei (%): 1.25% and 4.94%
  Population Hoechst High Intensity Objects (%): 2.44% and 0%
  Population Membrane Permeable-Phenotype (%): 0.97% and 0%
  Population Mitochondria Different-Phenotype (%): 87.38% and 100%
  Population Normal (%): 97.56% and 100%
  Population Pyknosed Nuclei (%): 55.83% and 91.36%
  Population Tubulin-Different-Phenotype (%): 73.79% and 100%
  Total Cell Count: 246 and 162
